CHOP inhibitor = blocks CHOP induction under ER stress; CHO-K1 CHOP-promoter luciferase, tunicamycin-induced, 15-18 h; AID 2732; 220,000 tested, 3.8% active; inhibition, % at 10 µM;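 active = compounds that reduced the stress-induced luciferase reporter signal by more than about 70% of percent inhibition, limit read from the data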;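 also: 0% = tunicamycin plus vehicle and 100% = wells without tunicamycin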
GRIN3A LBD mod = modulators (binders) of human NR3A ligand-binding domain | NR3A LBD differential scanning fluorimetry, Tm shift; 0% = protein alone, 100% = glycine-bound protein | Tm shift relative to glycine control, % at 25 µM | 340,000 tested, 2.5% active;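 active = melting temperature shift of at least 10% of the positive control shift, at one fixed dose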
XBP1 UPR activ = adaptive UPR (XBP1) activation | CHO-XBP1 luciferase reporter, IRE1-XBP1 UPR activation, luminescence; percent of tunicamycin response, DMSO as zero | activation, % at 20 µM | 330,000 tested, 0.33% active | AID 463104;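 active = versus positive control, 20 µM dose yields 30% or more activation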;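 also: 100% = tunicamycin at 10 µg/mL and 0% = DMSO only wells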
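Material: CHO cell line with stable XBP1 luciferase reporter; buffer or medium: F12 medium containing 10% fetal bovine serum; compound: single point, 20 µM final compound, 1% DMSO; incubation: 6 h treatment, 37 °C; measured by: glow luminescence from Steady-Glo reagent; evaluation: activation, % of tunicamycin; control set: tunicamycin high, DMSO low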
aDG glyco act = alpha-DG glycosylation activation; Pro5-aDG cells, alpha-DG glycosylation AlphaScreen (IIH6); 0% Pro5, 100% B10-LARGE cell signal; activation, % at 10 µM; 360,000 tested, 0.22% active;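 active = activation of at least 8% versus controls, or a plate z-score of at least 8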;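 also: Pro5 are CHO cells carrying HIG-tagged alpha-DG that lacks glycosylation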
MPTP inh = inhibitors of mitochondrial permeability transition pore; isolated mouse mitochondria, Ca2+ swelling absorbance, 30 min; inhibition, % at 10 µM; 360,000 tested, 1.4% active;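 active = inhibition of 50% or more, scaled per plate between neutral and stimulator controls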;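 also: 0% = DMSO wells given calcium and 100% = 1 mM EGTA wells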
CHOP UPR activ = apoptotic UPR (CHOP) activation | CHO-CHOP luciferase reporter, luminescence; percent of tunicamycin response over DMSO baseline | activation, % at 10 µM | 330,000 tested, 0.34% active | AID 449763;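 active = at 10 µM dose, activation of 40% or more, normalized to positive control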;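 also: 100% = tunicamycin at 10 µg/mL and 0% = DMSO alone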
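System: CHO-CHOP luciferase reporter cell line | Buffer or medium: F12 medium containing 10% fetal bovine serum | Doses: One dose, 10 µM in 0.5% DMSO | Times: 6 h compound exposure at 37 °C after overnight seeding | Signal: Luciferase luminescence | Read-out: % activation vs tunicamycin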
Rh123 counter = membrane potential counter-screen of mitochondrial pore inhibitors. 5,000 tested, 78% active. shares compounds with MPTP inh. isolated mitochondria, Rhodamine 123 fluorescence. inhibition, % at 10 µM; in the data active = inhibition above about 22%;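 also: 0% = DMSO vehicle and 100% = positive control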
MPTP abs DR = MPTP inhibition, dose response swelling confirmation. isolated mitochondria swelling, absorbance. 780 tested, 58% active. IC50, µM. shares compounds with MPTP inh; in the data active = IC50 below about 20 µM
MPTP counter DR = active in counter-screen for permeability transition pore inhibitors | shares compounds with MPTP inh | isolated mitochondria counterscreen, fluorescence read-out | IC50, µM | 780 tested, 49% active; in the data active = IC50 below about 80 µM
Numbers without * were called inactive. Compounds with a hit are over-represented: about 5.6% of the library has one in this group of screens.

For O=C(CSc1nc2ccc([N+](=O)[O-])cc2s1)c1ccc2ccccc2c1 the results were CHOP inhibitor 24, GRIN3A LBD mod -7, aDG glyco act 0 and MPTP inh 2.
Screening CN(C)c1ccc(/C=C/c2ccc3ccccc3[n+]2C)cc1 returned CHOP inhibitor 70*, GRIN3A LBD mod -3, XBP1 UPR activ 2, aDG glyco act 4, MPTP inh 109*, CHOP UPR activ 9 and Rh123 counter 68*.
Cc1ccccc1Nc1c(-c2ccccn2)nc2ccccn12 was read as CHOP inhibitor 69, GRIN3A LBD mod -3, XBP1 UPR activ 12, aDG glyco act 1, MPTP inh -1 and CHOP UPR activ 2.
O=C(Nc1ccccc1-c1nc2ccccc2[nH]1)c1ccc(S(=O)(=O)N2CCCCC2)cc1 was read as CHOP inhibitor 12, GRIN3A LBD mod 7, aDG glyco act 0, MPTP inh 50* and Rh123 counter 28*.
Screening CC(C)(C)NS(=O)(=O)c1cc(C(=O)Nc2sccc2C#N)ccc1Cl returned CHOP inhibitor 9, GRIN3A LBD mod 2, XBP1 UPR activ -4, aDG glyco act 3, MPTP inh 75*, CHOP UPR activ -1 and Rh123 counter 57*.
For C=C(C)CSc1nc2sc3c(c2c(=O)n1-c1ccc(C)cc1)CCN(C)C3 the results were GRIN3A LBD mod -7, XBP1 UPR activ -2, aDG glyco act 0, MPTP inh 0 and CHOP UPR activ -1.
CCCCNC(=S)N/N=C1\C(=O)c2cccc3cccc1c23 was read as CHOP inhibitor -15, GRIN3A LBD mod -9, XBP1 UPR activ 1, aDG glyco act 0, MPTP inh 10 and CHOP UPR activ -3.
`Cc1[nH]nc(-c2ccc(O)cc2O)c1Oc1ccccc1` gave CHOP inhibitor 20, GRIN3A LBD mod 32*, XBP1 UPR activ -1, aDG glyco act 2, MPTP inh 56*, CHOP UPR activ 1 and Rh123 counter 58*.
Screening COc1cc2c(cc1NC(=O)C1CCCO1)oc1ccccc12 (stereo unspecified) returned CHOP inhibitor 35, GRIN3A LBD mod 1, XBP1 UPR activ 2, aDG glyco act 0, MPTP inh -5 and CHOP UPR activ 7.
COCCNC(=S)N1CCC2CC1c1c(Cl)cccc12 (stereo unspecified) was read as aDG glyco act 0 and MPTP inh -2.
Screening O=C(CN(CC1CCCO1)C(=O)CNS(=O)(=O)c1ccc(F)cc1)NCCc1ccccc1 (stereo unspecified) returned GRIN3A LBD mod 1, XBP1 UPR activ 0, aDG glyco act 0, MPTP inh -1 and CHOP UPR activ 0.
Screening COc1ccc(NC(=O)c2ccc(-c3ccc(-c4noc(C)n4)cc3C)cc2)cc1N1CCN(C)CC1 returned CHOP inhibitor 5, GRIN3A LBD mod 2, XBP1 UPR activ 1, aDG glyco act 0, MPTP inh 81*, CHOP UPR activ 17 and Rh123 counter -19.
For COc1ccc(C(=O)Nc2ccc(Cl)c(Cl)c2)c(OC)n1 the results were CHOP inhibitor 3, GRIN3A LBD mod 1, XBP1 UPR activ -8, aDG glyco act 0, MPTP inh 0 and CHOP UPR activ 3.
`CC(/C=C1\SC(=S)N(NS(=O)(=O)c2ccc(C)cc2)C1=O)=C\c1ccccc1` gave CHOP inhibitor 9, GRIN3A LBD mod -6, XBP1 UPR activ -1, aDG glyco act 0, MPTP inh 54*, CHOP UPR activ 2 and Rh123 counter 41*.
O=C(CSC1=NS(=O)(=O)c2cc(Cl)ccc2N1)Nc1cccc(F)c1 was read as GRIN3A LBD mod 19*, XBP1 UPR activ -2, aDG glyco act 0, MPTP inh 62*, CHOP UPR activ 0 and Rh123 counter 56*.
For Cc1csc2c(N3CCN(C(=O)Nc4ccc(OC(F)(F)F)cc4)CC3)ncnc12 the results were CHOP inhibitor -4, GRIN3A LBD mod -4, XBP1 UPR activ -3, aDG glyco act 0, MPTP inh 89*, CHOP UPR activ 3 and Rh123 counter 72*.
CCOC(=O)Cn1nc(C)c(NC(=O)c2ccc(Cl)c([N+](=O)[O-])c2)c1C was read as CHOP inhibitor 4, GRIN3A LBD mod -2, XBP1 UPR activ -3, aDG glyco act 0, MPTP inh 61*, CHOP UPR activ 1 and Rh123 counter 77*.
Screening CCNC(=S)NNC(=O)c1cc(-c2ccccc2C)nc2ccccc12 returned CHOP inhibitor 14, GRIN3A LBD mod -8, XBP1 UPR activ -2, aDG glyco act 0, MPTP inh 0 and CHOP UPR activ -2.
For Nc1nc2ccccc2[nH]1 the results were GRIN3A LBD mod 1, XBP1 UPR activ -2, aDG glyco act 0, MPTP inh 0 and CHOP UPR activ 0.
`COc1ccc(NC(=S)Nc2nc(CC(=O)Nc3ccccc3OC)cs2)cc1` gave CHOP inhibitor 28, GRIN3A LBD mod 8, XBP1 UPR activ 0, aDG glyco act 1, MPTP inh 75*, CHOP UPR activ 0 and Rh123 counter 79*.
Screening Cc1cccc(OCCCCc2c(C)n[nH]c2C)c1C returned CHOP inhibitor 95*, GRIN3A LBD mod 2, XBP1 UPR activ 0, aDG glyco act 1, MPTP inh 54*, CHOP UPR activ 2 and Rh123 counter 83*.
Screening CC(=O)Nc1cccc(NS(=O)(=O)c2cc3c4c(c2)CCN4C(=O)CC3)c1 returned GRIN3A LBD mod -1, XBP1 UPR activ 2, aDG glyco act 0, MPTP inh -2 and CHOP UPR activ 1.
Screening COc1cc(NC(=O)CNC(=O)Cn2ccc3ccccc3c2=O)cc(OC)c1OC returned GRIN3A LBD mod -3, XBP1 UPR activ 1, aDG glyco act 0, MPTP inh 0 and CHOP UPR activ -1.
Screening O=C(O)c1cc(S(=O)(=O)Nc2cc(Cl)ccc2Oc2ccccc2)ccc1O returned GRIN3A LBD mod 8, XBP1 UPR activ -1, aDG glyco act 0, MPTP inh 72*, CHOP UPR activ -1 and Rh123 counter 86*.
CCCCCc1ccc(CC(=O)Nn2c(C)nc3ccccc3c2=O)cc1 was read as CHOP inhibitor 54, GRIN3A LBD mod -8, XBP1 UPR activ -4, aDG glyco act 0, MPTP inh 72*, CHOP UPR activ -2 and Rh123 counter 68*.
Cc1nc2ccc(NC(=O)c3cc(S(=O)(=O)N(C)c4ccccc4)ccc3Cl)cc2s1 was read as CHOP inhibitor 57, GRIN3A LBD mod -1, aDG glyco act 3, MPTP inh 107* and Rh123 counter 84*.

High-throughput results as filed in PubChem BioAssay.
